Laboratory results from ChEMBL document CHEMBL3351900, “Conjugation of a nonspecific antiviral sapogenin with a specific HIV fusion inhibitor: a promising strategy for discovering new antiviral therapeutics” (J Med Chem, 2014).
≈ marks a conversion by molar mass, not a printed value. Calls of active or inactive are those of the source. No cut-off for these calls is given here. Square brackets hold non-standard residues; d marks the D form. Peptide text beside a SMILES is read from it. * marks the point of attachment. X3 = C=C(C)[C@@H]1CC[C@]2(C(=O)O)CC[C@]3(C)[C@H](CC[C@@H]4[C@@]5(C)CC[C@H](OC(=O)CCc6cn(CC(=O)*)nn6)C(C)(C)[C@@H]5CC[C@]43C)[C@@H]12; X2 = C=CCOC(=O)[C@]12CCC(C)(C)C[C@H]1C1=CC[C@@H]3[C@@]4(C)CC[C@H](OC(=O)CCc5cn(CC(=O)*)nn5)C(C)(C)[C@@H]4CC[C@@]3(C)[C@]1(C)CC2; βAla = NCCC(=O)O

Experiments:
[1] = tested on: Human immunodeficiency virus 1; test: Antiviral activity against HIV1 3B infected in human MT2 cells assessed as inhibition of viral entry compound treated at 200 nM at 6 hrs post infection measured 3 to 4 days post infection by time-of-addition assay
[2] = Solubility of the compound in pure water by UV spectrophotometry; assay type: physicochemical
Outline: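 About 1 mg of peptide dissolved in 10 μL water or PBS and centrifuged. Supernatant concentration of the tyrosine-containing conjugate determined from UV absorbance at 280 nm.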

[3] = Selectivity index, ratio of CC50 for human MT2 cells to EC50 for HIV1 3B infected in human MT2 cells; assay type: toxicity, cell-based; conditions: read-out: Ratio CC50/EC50
[4] = tested on: Human immunodeficiency virus 1; test: Antiviral activity against HIV1 3B infected in human MT2 cells assessed as inhibition of viral p24 antigen production by ELISA; assay type: functional, organism-based; conditions: Human immunodeficiency virus 1, 3B
Outline: (§1)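 MT-2 cells (1 × 10⁴) infected with 100 TCID₅₀ virus with or without peptides at graded concentrations. Culture supernatants collected on day 4 postinfection; p24 antigen quantified by ELISA. Percent inhibition and EC₅₀ calculated; tested in triplicate, mean ± standard deviation.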

[5] = Cytotoxicity against human MT2 cells after 4 days by XTT assay; assay type: cell-based
Outline: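 MT-2 cells (5 × 10⁵/mL) mixed with equal volumes of graded conjugate concentrations and held at 37 °C for 4 days. XTT (1 mg/mL) with 0.02 μM phenazine methosulfate added for 4 h, then A450 read. CC50 calculated from the dose–response.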

[6] = tested on: Human immunodeficiency virus 1; test: Antiviral activity against HIV1 BaL infected in human […] cells assessed as inhibition of viral replication; assay type: functional, organism-based; conditions: Human immunodeficiency virus 1, BaL
Outline: as §1

[7] = biological target: GP41 (Human immunodeficiency virus 1) (UniProt Q76270); test: Ratio of EC50 for HIV1 gp41-induced cell-cell fusion between viral envelope expressing human HL2/3 cells to CD4/CCR5 receptor expressing TZM-bl cells with wash out to EC50 for HIV1 gp41-induced cell-cell fusion between viral envelope expressing human HL2/3 cells to CD4/CCR5 receptor expressing TZM-bl cells; assay type: cell-based
Outline: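 Peptides preincubated with TZM-bl cells at 37 °C for 1 h, with or without washing away unbound peptide. EC50 compared between washed and unwashed cells, giving the n-fold change. Triplicates, mean ± SD.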

In the case of `Cc1cn([C@H]2C[C@H](N=[N+]=[N-])[C@@H](CO)O2)c(=O)[nH]c1=O`, the inhibition [1] is reported as “Active”.
In the case of `C=CCOC(=O)[C@]12CCC(C)(C)C[C@H]1C1=CC[C@@H]3[C@@]4(C)CC[C@H](OC(=O)CCc5cn(CC(=O)NCCCC[C@H](NC(=O)CCNC(=O)[C@H](CC(C)C)NC(=O)[C@H](CC(C)C)NC(=O)[C@H](CCC(=O)O)NC(=O)[C@H](CCC(N)=O)NC(=O)[C@H](CCC(=O)O)NC(=O)[C@H](CC(N)=O)NC(=O)[C@H](CCCCN)NC(=O)[C@H](CCC(=O)O)NC(=O)[C@H](CCC(N)=O)NC(=O)[C@H](CCC(N)=O)NC(=O)[C@H](CC(N)=O)NC(=O)[C@H](CCC(N)=O)NC(=O)[C@H](CO)NC(=O)[C@H](CCC(=O)O)NC(=O)[C@H](CCC(=O)O)NC(=O)[C@@H](NC(=O)[C@H](CC(C)C)NC(=O)[C@H](CO)NC(=O)[C@H](Cc6cnc[nH]6)NC(=O)[C@@H](NC(=O)[C@H](CC(C)C)NC(=O)[C@H](CO)NC(=O)[C@@H](NC(=O)[C@H](Cc6ccc(O)cc6)NC(=O)[C@H](CC(N)=O)NC(=O)[C@H](CC(N)=O)NC(C)=O)[C@@H](C)O)[C@@H](C)CC)[C@@H](C)CC)C(N)=O)nn5)C(C)(C)[C@@H]4CC[C@@]3(C)[C@]1(C)CC2` (Ac-NNYTSLIHSLIEESQNQQEKNEQELL[βAla]K(X2)-NH2), the solubility [2] is reported as 12.4 mg/mL (≈ 3.1 mM), the selectivity ratio [3] is reported as 2640 and the EC50 [4] is reported as 3.11 nM. The CC50 at 96 h [5] was 8220 nM and the EC50 [6] was 0.271 nM.
Molecule `C=C(C)[C@@H]1CC[C@]2(C(=O)O)CC[C@]3(C)[C@H](CC[C@@H]4[C@@]5(C)CC[C@H](OC(=O)CCc6cn(CC(=O)NCCC(=O)N[C@@H](CC(N)=O)C(=O)N[C@@H](CC(N)=O)C(=O)N[C@@H](Cc7ccc(O)cc7)C(=O)N[C@H](C(=O)N[C@@H](CO)C(=O)N[C@@H](CC(C)C)C(=O)N[C@H](C(=O)N[C@@H](Cc7cnc[nH]7)C(=O)N[C@@H](CO)C(=O)N[C@@H](CC(C)C)C(=O)N[C@H](C(=O)N[C@@H](CCC(=O)O)C(=O)N[C@@H](CCC(=O)O)C(=O)N[C@@H](CO)C(=O)N[C@@H](CCC(N)=O)C(=O)N[C@@H](CC(N)=O)C(=O)N[C@@H](CCC(N)=O)C(=O)N[C@@H](CCC(N)=O)C(=O)N[C@@H](CCC(=O)O)C(=O)N[C@@H](CCCCN)C(=O)N[C@@H](CC(N)=O)C(=O)N[C@@H](CCC(=O)O)C(=O)N[C@@H](CCC(N)=O)C(=O)N[C@@H](CCC(=O)O)C(=O)N[C@@H](CC(C)C)C(=O)N[C@@H](CC(C)C)C(N)=O)[C@@H](C)CC)[C@@H](C)CC)[C@@H](C)O)nn6)C(C)(C)[C@@H]5CC[C@]43C)[C@@H]12` ({X3-βAla}-NNYTSLIHSLIEESQNQQEKNEQELL-NH2) has a Ratio EC50 [7] of over 85, a selectivity ratio [3] of over 187 and an EC50 [4] of 133 nM. It also gave a CC50 at 96 h [5] of over 25000 nM and an EC50 [6] of 98 nM.
